From ChEMBL document CHEMBL3232844, “Synthesis and structure activity relationships of schweinfurthin indoles” (2014)

Legend:
Assay type in all cases: functional
NCI-H322M = experiment: Cytotoxicity against human NCI-H322M cells
How it was run: (§1)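 Tested in a 60-cell-line human tumor panel screen; the read-out is growth inhibition, reported as GI50 for each cell line.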

[1] = Cytotoxicity against human OVCAR3 cells; how it was run: as §1
SF-539 = experiment: Cytotoxicity against human SF539 cells; how it was run: as §1
RXF 393 = experiment: Cytotoxicity against human RXF393 cells; how it was run: as §1
CCRF-CEM = experiment: Cytotoxicity against human CCRF-CEM cells
MOLT-4 = experiment: Cytotoxicity against human MOLT4 cells; how it was run: as §1
A498 = experiment: Cytotoxicity against human A498 cells; how it was run: as §1
SK-MEL-5 = experiment: Cytotoxicity against human SK-MEL-5 cells; how it was run: as §1
PC-3 = experiment: Cytotoxicity against human PC3 cells; how it was run: as §1
NCI-H226 = experiment: Cytotoxicity against human NCI-H226 cells; how it was run: as §1
HT-29 = experiment: Cytotoxicity against human HT-29 cells; how it was run: as §1
SK-MEL-2 = experiment: Cytotoxicity against human SK-MEL-2 cells; how it was run: as §1
BT-549 = experiment: Cytotoxicity against human BT549 cells; how it was run: as §1
HCC 2998 = experiment: Cytotoxicity against human HCC2998 cells; how it was run: as §1
MDA-MB-435 = experiment: Cytotoxicity against human MDA-MB-435 cells; how it was run: as §1
U-251 = experiment: Cytotoxicity against human U251 cells
How it was run: (§2)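 Cell line run as part of the 60-cell-line screening panel; growth inhibition was reported as a GI50 for each line.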

DU-145 = experiment: Cytotoxicity against human DU145 cells; how it was run: as §1
KM12 = experiment: Cytotoxicity against human KM12 cells; how it was run: as §1
SK-OV-3 = experiment: Cytotoxicity against human SKOV3 cells; how it was run: as §1
[2] = Cytotoxicity against human UACC257 cells; how it was run: as §2
ACHN = experiment: Cytotoxicity against human ACHN cells; how it was run: as §1
[3] = Cytotoxicity against human OVCAR5 cells; how it was run: as §1
NCI-H23 = experiment: Cytotoxicity against human NCI-H23 cells; how it was run: as §1
[4] = Cytotoxicity against human EKVX cells; how it was run: as §1
[5] = Cytotoxicity against human NCI-ADR-RES cells; how it was run: as §1
SF-268 = experiment: Cytotoxicity against human SF268 cells; how it was run: as §1
MDA-MB-231 = experiment: Cytotoxicity against human MDA-MB-231 cells; how it was run: as §1
HL-60(TB) = experiment: Cytotoxicity against human HL-60(TB) cells
How it was run: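 Tested within the NCI 60-cell-line screen, with GI50 as the read-out. Values are the average of two independent experiments. The lowest concentration tested was 10 nM.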

SF-295 = experiment: Cytotoxicity against human SF295 cells; how it was run: as §1
SR = experiment: Cytotoxicity against human SR cells; how it was run: as §2
[6] = Cytotoxicity against human UACC62 cells; how it was run: as §2
K562 = experiment: Cytotoxicity against human K562 cells; how it was run: as §1
[7] = Cytotoxicity against human UO31 cells; how it was run: as §2
M14 = experiment: Cytotoxicity against human M14 cells; how it was run: as §1
786-0 = experiment: Cytotoxicity against human 786-0 cells; how it was run: as §1
[8] = Cytotoxicity against human OVCAR8 cells; how it was run: as §1
SNB-75 = experiment: Cytotoxicity against human SNB75 cells; how it was run: as §2
NCI-H460 = experiment: Cytotoxicity against human NCI-H460 cells; how it was run: as §1
SN12C = experiment: Cytotoxicity against human SN12C cells; how it was run: as §1
T47D = experiment: Cytotoxicity against human T47D cells; how it was run: as §2
MCF7 = experiment: Cytotoxicity against human MCF7 cells; how it was run: as §1
SNB-19 = experiment: Cytotoxicity against human SNB19 cells; how it was run: as §1
MDA-MB-468 = experiment: Cytotoxicity against human MDA-MB-468 cells; how it was run: as §1
[9] = read-out: pLC50 (the source's name) (converted)

## COc1cc(/C=C/c2cc(O)c3cc(CC=C(C)C)[nH]c3c2)cc2c1O[C@]1(C)CC[C@@H](O)C(C)(C)[C@H]1C2
NCI-H322M
  GI50: 32.4 µM
NCI-H322M; [9]
  CC50: > 100 µM
NCI-H322M; read-out: pTGI (converted)
  TGI: > 100 µM
[1]; OVCAR-3
  GI50: 43.7 µM
[1]; OVCAR-3, read-out: pLC50 (the source's name) (converted)
  CC50: > 100 µM
[1]; OVCAR-3, read-out: pTGI (converted)
  TGI: > 100 µM
SF-539
  GI50: 324 nM
SF-539; [9]
  CC50: 83.2 µM
SF-539; read-out: pTGI (converted)
  TGI: 2750 nM
RXF 393
  GI50: 83.2 nM
  LC50: 11.2 µM
RXF 393; read-out: pTGI (converted)
  TGI: 447 nM
CCRF-CEM
  GI50: 741 nM
CCRF-CEM; [9]
  CC50: > 100 µM
CCRF-CEM; read-out: pTGI (converted)
  TGI: > 100 µM
MOLT-4
  GI50: 813 nM
MOLT-4; [9]
  CC50: > 100 µM
MOLT-4; read-out: pTGI (converted)
  TGI: > 100 µM
A498
  GI50: 1020 nM
A498; [9]
  CC50: > 100 µM
A498; read-out: pTGI (converted)
  TGI: 22.9 µM
SK-MEL-5
  GI50: 1410 nM
SK-MEL-5; [9]
  CC50: 7.24 µM
SK-MEL-5; read-out: pTGI (converted)
  TGI: 3.16 µM
PC-3
  GI50: 1020 nM
  LC50: > 100 µM
PC-3; read-out: pTGI (converted)
  TGI: > 100 µM
NCI-H226
  GI50: 57.5 µM
NCI-H226; [9]
  CC50: > 100 µM
NCI-H226; read-out: pTGI (converted)
  TGI: > 100 µM
HT-29
  GI50: 2630 nM
HT-29; [9]
  CC50: 79.4 µM
HT-29; read-out: pTGI (converted)
  TGI: 18.6 µM
SK-MEL-2
  GI50: 1950 nM
SK-MEL-2; [9]
  CC50: > 100 µM
SK-MEL-2; read-out: pTGI (converted)
  TGI: > 100 µM
BT-549
  GI50: 3.72 µM
BT-549; [9]
  CC50: > 100 µM
BT-549; read-out: pTGI (converted)
  TGI: 50.1 µM
HCC 2998
  GI50: 9.55 µM
HCC 2998; [9]
  CC50: > 100 µM
HCC 2998; read-out: pTGI (converted)
  TGI: > 100 µM
MDA-MB-435
  GI50: 3.8 µM
MDA-MB-435; [9]
  CC50: > 100 µM
MDA-MB-435; read-out: pTGI (converted)
  TGI: > 100 µM
U-251
  GI50: 603 nM
U-251; [9]
  CC50: > 100 µM
U-251; read-out: pTGI (converted)
  TGI: > 100 µM
DU-145
  GI50: 8.13 µM
  LC50 (50% lethal concentration): > 100 µM
DU-145; read-out: pTGI (converted)
  TGI: > 100 µM
KM12
  GI50: 2040 nM
KM12; [9]
  CC50: 74.1 µM
KM12; read-out: pTGI (converted)
  TGI: 10.5 µM
SK-OV-3
  GI50: 3.39 µM
  LC50: > 100 µM
SK-OV-3; read-out: pTGI (converted)
  TGI: > 100 µM
[2]; UACC-257
  GI50: 12 µM
[2]; UACC-257, read-out: pLC50 (the source's name) (converted)
  CC50: > 100 µM
[2]; UACC-257, read-out: pTGI (converted)
  TGI: 81.3 µM
ACHN
  GI50: 7.08 µM
  LC50 (concentration killing 50% of cells): > 100 µM
ACHN; read-out: pTGI (converted)
  TGI: > 100 µM
[3]; OVCAR-5
  GI50: 25.7 µM
[3]; OVCAR-5, read-out: pLC50 (the source's name) (converted)
  CC50: > 100 µM
[3]; OVCAR-5, read-out: pTGI (converted)
  TGI: > 100 µM
NCI-H23
  GI50: 6.31 µM
NCI-H23; [9]
  CC50: > 100 µM
NCI-H23; read-out: pTGI (converted)
  TGI: > 100 µM
[4]
  GI50: 4.79 µM
[4]; [9]
  CC50: > 100 µM
[4]; read-out: pTGI (converted)
  TGI: > 100 µM
[5]
  GI50: 64.6 µM
[5]; [9]
  CC50: > 100 µM
[5]; read-out: pTGI (converted)
  TGI: > 100 µM
SF-268
  GI50: 4.27 µM
SF-268; [9]
  CC50: > 100 µM
SF-268; read-out: pTGI (converted)
  TGI: > 100 µM
MDA-MB-231
  GI50: 2690 nM
  LC50: > 100 µM
MDA-MB-231; read-out: pTGI (converted)
  TGI: 63.1 µM
HL-60(TB)
  GI50: 18.6 µM
HL-60(TB); [9]
  CC50: > 100 µM
HL-60(TB); read-out: pTGI (converted)
  TGI: > 100 µM
SF-295; read-out: GI50
  GI50: 290 nM
SF-295; read-out: pGI50 (converted)
  GI50: 288 nM
SF-295; [9]
  CC50: 51.3 µM
SF-295; read-out: pTGI (converted)
  TGI: 1510 nM
SR
  GI50: 759 nM
SR; [9]
  CC50: > 100 µM
SR; read-out: pTGI (converted)
  TGI: > 100 µM
[6]; UACC-62
  GI50: 955 nM
[6]; UACC-62, read-out: pLC50 (the source's name) (converted)
  CC50: > 100 µM
[6]; UACC-62, read-out: pTGI (converted)
  TGI: 7.59 µM
K562
  GI50: 2040 nM
K562; [9]
  CC50: > 100 µM
K562; read-out: pTGI (converted)
  TGI: > 100 µM
[7]; UO-31
  GI50: 479 nM
  LC50: > 100 µM
[7]; UO-31, read-out: pTGI (converted)
  TGI: 5.89 µM
M14
  GI50: 1660 nM
M14; [9]
  CC50: 63.1 µM
M14; read-out: pTGI (converted)
  TGI: 9.33 µM
786-0
  GI50: 363 nM
  LC50 (concentration killing 50% of cells): > 100 µM
786-0; read-out: pTGI (converted)
  TGI: 11 µM
[8]; OVCAR-8
  GI50: > 100 µM
[8]; OVCAR-8, read-out: pLC50 (the source's name) (converted)
  CC50: > 100 µM
[8]; OVCAR-8, read-out: pTGI (converted)
  TGI: > 100 µM
SNB-75
  GI50: 490 nM
SNB-75; [9]
  CC50: > 100 µM
SNB-75; read-out: pTGI (converted)
  TGI: > 100 µM
NCI-H460
  GI50: 3.31 µM
NCI-H460; [9]
  CC50: > 100 µM
NCI-H460; read-out: pTGI (converted)
  TGI: > 100 µM
SN12C
  GI50: 58.9 µM
  LC50: > 100 µM
SN12C; read-out: pTGI (converted)
  TGI: > 100 µM
T47D
  GI50: 29.5 µM
T47D; [9]
  CC50: > 100 µM
T47D; read-out: pTGI (converted)
  TGI: > 100 µM
MCF7
  GI50: 2450 nM
  LC50: > 100 µM
MCF7; read-out: pTGI (converted)
  TGI: 50.1 µM
SNB-19
  GI50: 2630 nM
SNB-19; [9]
  CC50: > 100 µM
SNB-19; read-out: pTGI (converted)
  TGI: > 100 µM
MDA-MB-468
  GI50: 3.02 µM
  LC50: > 100 µM
MDA-MB-468; read-out: pTGI (converted)
  TGI: 26.9 µM
